Screens deposited in PubChem BioAssay by Sanford-Burnham Center for Chemical Genomics.
STEP block = inhibitors of human striatal-enriched phosphatase STEP; inhibition, % at 20 µM; AID 588621; recombinant STEP, OMFP fluorogenic substrate, fluorescence; P54829; 0.25% of 360,000 active;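 active = inhibition at 20 µM, scaled per plate between control wells, above about 37%, limit read from the data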;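 note: 0% = DMSO with enzyme and substrate and 100% = substrate only without enzyme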
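Material: STEP (striatal-enriched tyrosine phosphatase) enzyme, cell-free | Medium: 50 mM Bis-Tris pH 6.0 with 2.5 mM DTT and 0.005% Tween 20 | Read-out: Percent inhibition scaled to no-enzyme and uninhibited-enzyme controls, plate-pattern corrected | Signal: Fluorescence read at 480 nm ex / 540 nm em | Times: 20 min reaction, room temperature, in the dark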
DNMT1 block = DNMT1 (human) enzyme inhibition | P26358 | 0.83% of 360,000 active | inhibition (reported as % activation of signal), % at 10 µM | AID 588458 | DNMT1 molecular beacon, Hinp1I cleavage, fluorescence; in the data active = inhibition above about 50%
HKDC1 inhibitor = HKDC1 (human) hexokinase inhibition. inhibition, % at 20 µM. AID 493160. recombinant HKDC1, G6PDH/diaphorase resazurin coupled fluorescence. 0.16% of 340,000 active. Q2TB90;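 active = inhibition above about 35% when tested at 20 µM, limit read from the data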;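 note: plate controls were DMSO wells with enzyme for no effect and DMSO wells lacking enzyme for full effect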
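Material: recombinant HKDC1 hexokinase; Amount: HKDC1 at 5 µg/mL; Medium: Tris pH 8.0 buffer with MgCl2, Tween-20, BSA, BME; Schedule: 90 min reaction incubation at room temperature, dark; Technique: coupled resazurin fluorescence, excitation 525 nm, emission 613 nm.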
SUMO1 PPI mod = alters human SUMO1 binding to SIM partners. AID 602429. inhibition, % at 20 µM. SUMO1 binding to a labelled peptide, TR-FRET, 1 h. P63165. 0.33% of 360,000 active; in the data active = inhibition above about 37%
Target sequence (P63165 whole entry, looked up): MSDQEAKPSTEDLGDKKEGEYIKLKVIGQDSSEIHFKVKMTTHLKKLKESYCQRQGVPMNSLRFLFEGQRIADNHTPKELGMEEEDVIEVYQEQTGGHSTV
LMPTP inh = LMPTP (human) inhibition. P24666. recombinant LMPTP-A, OMFP fluorogenic substrate, fluorescence intensity. inhibition, % at 20 µM. 0.22% of 360,000 active. AID 651560;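 active = compounds that cut the enzyme signal by at least half of the control window in the single-dose screen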;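 note: plate controls were DMSO wells with enzyme plus substrate for no effect and substrate without enzyme for full effect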
Target sequence (P24666 whole entry, looked up): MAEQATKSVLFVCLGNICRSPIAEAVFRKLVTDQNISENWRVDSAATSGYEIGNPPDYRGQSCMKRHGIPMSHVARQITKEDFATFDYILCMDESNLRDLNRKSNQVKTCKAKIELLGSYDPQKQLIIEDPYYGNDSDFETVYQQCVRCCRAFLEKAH
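Test system: LMPTP-A, protein tyrosine phosphatase of low molecular weight; Input: 0.625 nM enzyme; Incubation: 50 min dark incubation at room temperature; Signal: endpoint fluorescence intensity from OMFP dephosphorylation; Read-out basis: % inhibition versus control wells.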
Scp1 inh = Scp-1 (human) phosphatase inhibition; Recombinant Scp1, phosphopeptide, malachite green phosphate absorbance; inhibition, % at 20 µM; 0.88% of 340,000 active;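 active = inhibition above about 50% at 20 µM, limit read from the data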;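 note: plate controls were DMSO wells with enzyme for no effect and wells lacking enzyme for full effect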
Target sequence (Q9GZU7 76-261 limits assumed): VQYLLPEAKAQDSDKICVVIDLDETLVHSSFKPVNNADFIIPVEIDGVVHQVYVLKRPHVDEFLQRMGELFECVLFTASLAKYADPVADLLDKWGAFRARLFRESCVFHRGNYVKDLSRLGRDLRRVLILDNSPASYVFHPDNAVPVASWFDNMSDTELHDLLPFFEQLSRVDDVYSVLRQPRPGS
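Test system: SCP-1 phosphatase catalytic domain, residues 76-261; measured by: colorimetric phosphate reagent with accelerator and stabiliser, absorbance at 630 nm; timing: enzyme reaction 45 min at room temperature, colour 5 min, stabilisation 30 min; also added: Phosphorylated 17-residue peptide substrate; compound dosing: one concentration, 20 µM, with 1.0% DMSO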
Scp-1 conf = confirmation of human Scp-1 phosphatase inhibitors; shares compounds with Scp1 inh; recombinant SCP-1 catalytic domain, phosphate release, malachite green absorbance; inhibition, % at 20 µM; 61% of 2,500 active;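 note: plate controls were DMSO with enzyme for no effect and buffer wells lacking enzyme for full effect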
Scp-1 MG ctr = counter-screen for Scp-1 inhibitors: colorimetric interference; shares compounds with Scp1 inh; Colorimetric interference counterscreen, malachite green absorbance 630 nm; apparent inhibition (interference), % at 20 µM; 2,500 tested, under 10 active;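 note: compounds added after enzyme reaction finished so only phosphate colour detection is probed; plate controls were DMSO wells with completed Scp-1 reaction for no effect and substrate wells lacking enzyme for full effect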
Scp1 DSF = validation of human Scp-1 inhibitors by thermal shift binding | shares compounds with Scp1 inh | Recombinant SCP1, Sypro Orange thermal shift Tm | thermal shift relative to vanadate control, % at 40 µM | 25% of 1,500 active;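 active = substances whose mean melting-temperature shift, as a percentage of the reference inhibitor's shift, reaches about 5.3%, limit read from the data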;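 note: 0% = Tm of DMSO wells and 100% = Tm with sodium orthovanadate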
An asterisk follows results filed as active; . = no result shown. Most compounds without a hit are left out; they make up all but 1.8% or so of the library.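 Rule for the calls, unless noted: active = inhibition of at least 30% at 20 µM; inactive = the rest.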

SMILES | STEP block | DNMT1 block | HKDC1 inhibitor | SUMO1 PPI mod | LMPTP inh | Scp1 inh | others
COc1cc(/C=C2\C(=N)N3N=C(S(C)(=O)=O)SC3=NC2=O)ccc1OCCOc1ccc(C)cc1 | 9 | -5 | 14 | 6 | 7 | 67* | Scp-1 conf=36*;Scp-1 MG ctr=-16;Scp1 DSF=9.7*
CCC1(O)CCCC2C3CCC4CC(=O)CCC4(C)C3C(=O)CC21C (centres undefined) | -2 | 0 | -6 | 0 | 0 | -10
CN(Cc1c(C(=O)N/N=C/c2cccc(O)c2)nnn1-c1nonc1N)C1CCCCC1 | 0 | 5 | -5 | -3 | 0 | 3
COCCNC(=S)N/N=C(\C)c1ccc(OC)cc1 | -2 | 4 | -9 | -2 | -1 | -5
O=C(O)CC(NC(=O)OCc1ccccc1)c1ccccc1 (centres undefined) | 4 | -1 | 7 | -5 | -4 | 73* | Scp-1 conf=-23;Scp-1 MG ctr=-22
CC(C)Cn1c(N)c(C(=O)COC(=O)c2cccn2C)c(=O)n(C)c1=O | -1 | -2 | 1 | 4 | -1 | 0
O=C(O)C1Nc2c(C(F)(F)F)ccc(Cl)c2C2C=CCC12 (centres undefined) | 3 | 7 | 4 | -2 | -1 | 2
CCOc1ccc(C(=O)Nc2cccc(-c3cc4ccccc4oc3=O)c2)cc1[N+](=O)[O-] | 9 | -1 | -2 | -5 | 2 | 93* | Scp-1 conf=28;Scp-1 MG ctr=-11
COc1cccc(N=C2NC(=O)/C(=C/c3cc([N+](=O)[O-])ccc3O)S2)c1 | 50* | 3 | 18 | -5 | 88* | 44
Cc1nc2c(OCc3cc(Cl)cc(Cl)c3)cccn2c1N(C)C(=O)CCC1CCCC1 | 5 | -8 | . | 5 | 17 | .
COc1cc(C(=O)NCc2nnc(SCC(=O)NCc3ccco3)o2)cc(OC)c1OC | -5 | -2 | -4 | -1 | -1 | -1
COc1ccc(CCN2CC(C(=O)N(C)CC(=O)Nc3ccc(F)c(F)c3F)CC2=O)cc1OC (centres undefined) | 1 | 3 | 2 | -10 | -8 | -7
COc1ccc(/C=N\NC(=O)c2ccc([N+](=O)[O-])c(C)c2)cc1COc1ccccc1C(N)=O | 6 | -6 | 2 | 54* | 1 | 67* | Scp-1 conf=34*;Scp-1 MG ctr=-8;Scp1 DSF=-3
Cc1c(CCC(=O)O)c(=O)oc2c(C)c3occ(-c4ccc(Br)cc4)c3cc12 | 22 | 12 | 15 | 52* | 90* | 67* | Scp-1 conf=66*;Scp-1 MG ctr=-28;Scp1 DSF=-6
COc1ccccc1CNS(=O)(=O)c1ccc2[nH]cc(C(=O)O)c(=O)c2c1 | 18 | 86* | -2 | 4 | 1 | 55* | Scp-1 conf=47*;Scp-1 MG ctr=-2;Scp1 DSF=0
Cc1ccc(S(=O)(=O)N2CCN(C(=O)c3ccco3)CC2)cc1 | 1 | 1 | -1 | -2 | 1 | -5
O=C1CCN(Cc2ccccc2)S(=O)(=O)c2ccc(F)cc21 | -3 | 20 | 2 | 1 | -1 | 52* | Scp-1 conf=2;Scp-1 MG ctr=-17
N#C/C(=C\c1ccc(OC(=O)c2cccs2)cc1)c1nc2ccccc2[nH]1 | 0 | -4 | 0 | -8 | 3 | 52* | Scp-1 conf=83*;Scp-1 MG ctr=-1;Scp1 DSF=3
CCOC(=O)c1c(NC(=O)COC(=O)c2ccc(O)cc2)sc(C(=O)N(C)C)c1C | 1 | -5 | -14 | 12 | 0 | -3
CCc1cccc(NS(=O)(=O)c2ccc3c(c2)NC(=O)CC(=O)N3)c1 | -6 | 0 | -12 | 2 | 0 | -8 | Scp-1 conf=-11;Scp-1 MG ctr=-15
O=C(CSc1nc(-c2ccccc2)cs1)NC(=O)NCc1ccco1 | 1 | -8 | 3 | 4 | 1 | -5
CCN(CCCCN1C(=O)c2ccccc2C1=O)c1ccc2c(c1)C(=O)N(C)C2=O | 2 | 31 | 23 | -15 | 6 | 67* | Scp-1 conf=68*;Scp-1 MG ctr=-11;Scp1 DSF=1
COc1cccc(C(=O)OCC(=O)Nc2sc3c(c2C(N)=O)CCC3)c1O | 5 | 48 | 0 | 34 | 11 | 62* | Scp-1 conf=72*;Scp-1 MG ctr=-6;Scp1 DSF=9.7*
N#Cc1ccccc1OCC(=O)OCC(=O)N1CCCC1 | -4 | 0 | -8 | -4 | -1 | -8
O=C1NC(=Nc2ccccc2Cl)S/C1=C\c1cc([N+](=O)[O-])ccc1O | 0 | 1 | 20 | 9 | 3 | -5
SMILES | STEP block | DNMT1 block | HKDC1 inhibitor | SUMO1 PPI mod | LMPTP inh | Scp1 inh | others
C[n+]1c(/C=C/c2ccc3c(c2)OCO3)ccc2ccccc21 | -1 | 2 | 0 | -8 | 0 | 105*
O=C(COC(=O)c1ccc(CO)cc1)Nc1ccc2ccccc2c1 | 1 | -4 | -3 | -1 | 0 | -10
COc1ccccc1-c1nn2c(-c3ccco3)nnc2s1 | 0 | 17 | 4 | 7 | 7 | 51* | Scp-1 conf=60*;Scp-1 MG ctr=-4;Scp1 DSF=-7
COc1ccc(C(C(=O)NC2CCCC2)n2c(CSCCOc3ccccc3)nc3ccccc32)cc1 (centres undefined) | . | . | . | 2 | 2 | .
Cc1ccccc1OCC(=O)Nc1ccccc1NC(=O)c1ccco1 | -1 | 2 | 0 | 2 | 0 | -3
CC(C)n1c(SCC(=O)Nc2nncs2)nnc1-c1ccco1 | . | . | 5 | . | . | 94* | Scp-1 conf=77*;Scp-1 MG ctr=0;Scp1 DSF=-2
CC(C)(C)S(=O)N1Cc2cc(C(=O)N3CCc4ccccc4C3)nc(-c3cccc(-c4ccncc4)c3)c2[C@H]1CCO (some centres undefined) | 0 | -20 | . | 22 | 12 | .
C[N+]1(CC2COC3(CCCCC3)O2)CCCCC1 (centres undefined) | -1 | 3 | -3 | -2 | 1 | 108* | Scp-1 conf=75*;Scp-1 MG ctr=-21;Scp1 DSF=-16
COc1cccc(NC(=O)COC(=O)c2ccc(S(=O)(=O)NCc3ccco3)cc2)c1 | 3 | 29 | -2 | 3 | 1 | 60* | Scp-1 conf=70*;Scp-1 MG ctr=-7;Scp1 DSF=3
CCOC(=O)C1(C)CCN1C(=O)c1ccccc1 (centres undefined) | 0 | 1 | . | -2 | 0 | .
COc1ccc(NC(=O)C2(C)Cc3c(-c4cccc(C(F)(F)F)c4)ccnc3O2)cn1 (centres undefined) | -2 | 2 | . | 10 | 3 | .
CCOc1ccc(NC(=O)c2ccc(NC(=O)c3ccc(NC(N)=O)cc3)cc2)cc1 | 9 | 56* | -3 | 30 | 35 | 59* | Scp-1 conf=35*;Scp-1 MG ctr=-13;Scp1 DSF=8.0*
CCN(C(=O)COC(=O)/C=C/c1c(C)nn(-c2ccccc2)c1C)c1c(N)n(Cc2ccccc2)c(=O)[nH]c1=O | -2 | -3 | 3 | 2 | 0 | -5
COc1cccc(/C=C2/NC(=O)N(CC(=O)Nc3ccc(C)cc3)C2=O)c1OCc1cccc(C(=O)O)c1 | 11 | 1 | -1 | -31 | 2 | 79* | Scp-1 conf=72*;Scp-1 MG ctr=-20;Scp1 DSF=-1
CCCCNC(=O)COC(=O)c1c2c(nc3ccccc13)CCC2 | 8 | 44 | 4 | 2 | 4 | 62* | Scp-1 conf=46*;Scp-1 MG ctr=-7;Scp1 DSF=8.4*
O=C(CCCCCCCCC(=O)N/N=C/c1ccco1)N/N=C/c1ccco1 | 2 | 9 | -6 | 1 | 0 | 51* | Scp-1 conf=68*;Scp-1 MG ctr=-11;Scp1 DSF=-7
Nc1cc(=O)[nH]c(SCC(=O)Nc2cc(Cl)cc(Cl)c2)n1 | -1 | -7 | -5 | 2 | -1 | -11 | Scp-1 conf=-6;Scp-1 MG ctr=-3
